Converted amounts (≈) assume the structure as drawn.
How the values were obtained:
Type in all cases: functional
Bacillus subtilis [1] = test: Antibacterial activity against Bacillus subtilis NCIM 2079 measured after 12 hrs; conditions: NCIM 2079, 12 h
Outline: (§1)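 Bacteria grown in LB at 37 °C and 180 rpm to OD 1. Compounds added to wells, then 0.1% inoculum of 1 OD culture (620 nm). Growth read as OD at 620 nm after 8 h for gram-negative and after 12 h for gram-positive strains.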

Pseudomonas fluorescens [2] = test: Growth inhibition of Pseudomonas fluorescens NCIM 2036 at 10 ug/ml measured after 8 hrs relative to control; conditions: NCIM 2036, 8 h, read-out: GI; outline: as §1
Pseudomonas fluorescens [3] = test: Growth inhibition of Pseudomonas fluorescens NCIM 2036 at 3 ug/ml measured after 8 hrs relative to control; conditions: NCIM 2036, 8 h, read-out: GI; outline: as §1
Escherichia coli [4] = test: Growth inhibition of Escherichia coli NCIM 2688 at 30 ug/ml measured after 8 hrs relative to control; conditions: NCIM 2688, 8 h, read-out: GI; outline: as §1
Bacillus subtilis [5] = test: Growth inhibition of Bacillus subtilis NCIM 2079 at 30 ug/ml measured after 12 hrs relative to control; conditions: NCIM 2079, 12 h, read-out: GI; outline: as §1
[6] = test system: Mycobacterium tuberculosis; test: Growth inhibition of Mycobacterium tuberculosis H37Ra ATCC 25177 at active stage measured after 8 days by XTT dye based two fold dilution method; conditions: H37Ra ATCC 25177, 192 h
Outline: (§2)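 MTB H37Ra was grown in Dubos medium, then exposed in Mycobacterium pheli minimal medium (pH 6.6) to compounds dissolved in DMSO. The assay ended on day 8 (active) or day 12 (dormant). Viable cells were measured by XTT reduction menadione assay at 470 nm, blank-corrected, relative to vehicle control. Triplicates were expressed as mean ± SD. MIC came from dose-response curves.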

Aspergillus niger = test: Antifungal activity against Aspergillus niger NCIM 1196 by standard agar method
Outline: (§3)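 MICs determined by standard agar method; DMSO as solvent control.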

[7] = test system: Mycobacterium tuberculosis; test: Growth inhibition of Mycobacterium bovis BCG ATCC 35743 at dormant stage at 3 ug/ml measured after 12 days by nitrate reductase dye based two fold dilution method relative to control; conditions: BCG str. ATCC 35743, 288 h, read-out: GI
Outline: (§4)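 M. bovis BCG was grown in Dubos medium and assayed in Mycobacterium pheli minimal medium (pH 6.6), with compounds from DMSO stocks. Incubation lasted 8 days for active and 12 days for dormant cultures. Viability was read by nitrate reductase at 540 nm against cell-free blanks, with vehicle set as 100% growth. Primary screen was at 30, 10 and 3 µg/ml, in triplicate, mean ± SD. MIC was taken from dose-response curves.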

Pseudomonas fluorescens [8] = test: Growth inhibition of Pseudomonas fluorescens NCIM 2036 at 30 ug/ml measured after 8 hrs relative to control; conditions: NCIM 2036, 8 h, read-out: GI; outline: as §1
Bacillus subtilis [9] = test: Growth inhibition of Bacillus subtilis NCIM 2079 at 10 ug/ml measured after 12 hrs relative to control; conditions: NCIM 2079, 12 h, read-out: GI; outline: as §1
Staphylococcus aureus [10] = test: Growth inhibition of Staphylococcus aureus NCIM 2010 at 30 ug/ml measured after 12 hrs relative to control; conditions: NCIM 2010, 12 h, read-out: GI; outline: as §1
[11] = test system: Mycobacterium tuberculosis; test: Growth inhibition of Mycobacterium bovis BCG ATCC 35743 at active stage measured after 8 days by nitrate reductase dye based two fold dilution method; conditions: BCG str. ATCC 35743, 192 h; outline: as §4
Staphylococcus aureus [12] = test: Antibacterial activity against of Staphylococcus aureus NCIM 2010 measured after 12 hrs; conditions: NCIM 2010, 12 h; outline: as §1
[13] = test system: Mycobacterium tuberculosis; test: Growth inhibition of Mycobacterium bovis BCG ATCC 35743 at dormant stage at 10 ug/ml measured after 12 days by nitrate reductase dye based two fold dilution method relative to control; conditions: BCG str. ATCC 35743, 288 h, read-out: GI; outline: as §4
Escherichia coli [14] = test: Antibacterial activity against Escherichia coli NCIM 2688 measured after 8 hrs; conditions: NCIM 2688, 8 h; outline: as §1
[15] = test system: Mycobacterium tuberculosis; test: Growth inhibition of Mycobacterium bovis BCG ATCC 35743 at dormant stage measured after 12 days by nitrate reductase dye based two fold dilution method; conditions: BCG str. ATCC 35743, 288 h; outline: as §4
Staphylococcus aureus [16] = test: Growth inhibition of Staphylococcus aureus NCIM 2010 at 10 ug/ml measured after 12 hrs relative to control; conditions: NCIM 2010, 12 h, read-out: GI; outline: as §1
[17] = test system: Mycobacterium tuberculosis; test: Growth inhibition of Mycobacterium tuberculosis H37Ra ATCC 25177 at dormant stage measured after 12 days by XTT dye based two fold dilution method; conditions: H37Ra ATCC 25177, 288 h; outline: as §2
Staphylococcus aureus [18] = test: Growth inhibition of Staphylococcus aureus NCIM 2010 at 3 ug/ml measured after 12 hrs relative to control; conditions: NCIM 2010, 12 h, read-out: GI; outline: as §1
Candida albicans = test: Antifungal activity against Candida albicans NCIM 3471 by standard agar method; outline: as §3
Escherichia coli [19] = test: Growth inhibition of Escherichia coli NCIM 2688 at 3 ug/ml measured after 8 hrs relative to control; conditions: NCIM 2688, 8 h, read-out: GI; outline: as §1
Escherichia coli [20] = test: Growth inhibition of Escherichia coli NCIM 2688 at 10 ug/ml measured after 8 hrs relative to control; conditions: NCIM 2688, 8 h, read-out: GI; outline: as §1
[21] = Antifungal activity against Cryptococcus neoformans NCIM 576 by standard agar method; outline: as §3
[22] = test system: Mycobacterium tuberculosis; test: Growth inhibition of Mycobacterium bovis BCG ATCC 35743 at dormant stage at 30 ug/ml measured after 12 days by nitrate reductase dye based two fold dilution method relative to control; conditions: BCG str. ATCC 35743, 288 h, read-out: GI; outline: as §4
Pseudomonas fluorescens [23] = test: Antibacterial activity against Pseudomonas fluorescens NCIM 2036 measured after 8 hrs; conditions: NCIM 2036, 8 h; outline: as §1
[24] = Antifungal activity against Fusarium oxysporum NCIM 1332 by standard agar method; outline: as §3
Bacillus subtilis [25] = test: Growth inhibition of Bacillus subtilis NCIM 2079 at 3 ug/ml measured after 12 hrs relative to control; conditions: NCIM 2079, 12 h, read-out: GI; outline: as §1
Aspergillus flavus = test: Antifungal activity against Aspergillus flavus NCIM 539 by standard agar method; outline: as §3

Structure (SMILES)	MIC (Bacillus subtilis [1]) [µg/mL]	inhibition of growth at 10 µg/mL (Pseudomonas fluorescens [2]) [%]	inhibition of growth at 3 µg/mL (Pseudomonas fluorescens [3]) [%]	inhibition of growth at 30 µg/mL (Escherichia coli [4]) [%]	inhibition of growth at 30 µg/mL (Bacillus subtilis [5]) [%]	IC50 [6] [µg/mL]	IC90 [6] [µg/mL]	MIC (Aspergillus niger) [µg/mL]	inhibition of growth at 3 µg/mL [7] [%]	inhibition of growth at 30 µg/mL (Pseudomonas fluorescens [8]) [%]	inhibition of growth at 10 µg/mL (Bacillus subtilis [9]) [%]	inhibition of growth at 30 µg/mL (Staphylococcus aureus [10]) [%]	IC50 [11] [µg/mL]	IC90 [11] [µg/mL]	MIC (Staphylococcus aureus [12]) [µg/mL]	inhibition of growth at 10 µg/mL [13] [%]	MIC (Escherichia coli [14]) [µg/mL]	IC50 [15] [µg/mL]	IC90 [15] [µg/mL]	inhibition of growth at 10 µg/mL (Staphylococcus aureus [16]) [%]	further results
Cc1cccc2cc(/C=C3\SC(=S)N(CCC(=O)O)C3=O)c(Cl)nc12	> 30	-2.3	4.57	10.5	-5.57	> 30	> 30	75 (≈ 191 µM)	17.2	16	-5.28	-12.1	> 30	> 30	> 30	27.9	> 30	> 30	> 30	-19.7	IC50 [17]: > 30 µg/mL; IC90 [17]: > 30 µg/mL; inhibition of growth at 3 µg/mL (Staphylococcus aureus [18]): -4.02%; MIC (Candida albicans): 50 µg/mL (≈ 127 µM); inhibition of growth at 3 µg/mL (Escherichia coli [19]): 8.12%; inhibition of growth at 10 µg/mL (Escherichia coli [20]): 4.27%; MIC [21]: 100 µg/mL (≈ 255 µM); inhibition of growth at 30 µg/mL [22]: 24.8%; MIC (Pseudomonas fluorescens [23]): > 30 µg/mL; MIC [24]: 100 µg/mL (≈ 255 µM); inhibition of growth at 3 µg/mL (Bacillus subtilis [25]): -3.04%; MIC (Aspergillus flavus): 150 µg/mL (≈ 382 µM)
Cc1ccc2cc(/C=C3\SC(=S)NC3=O)c(Cl)nc2c1	> 30	27.1	-8.82	12.9	-9.15	> 30	> 30	75 (≈ 234 µM)	11.4	12.2	-4.08	6.45	> 30	> 30	> 30	15	> 30	> 30	> 30	-4.88	IC50 [17]: > 30 µg/mL; IC90 [17]: > 30 µg/mL; inhibition of growth at 3 µg/mL (Staphylococcus aureus [18]): -13.7%; MIC (Candida albicans): 100 µg/mL (≈ 312 µM); inhibition of growth at 3 µg/mL (Escherichia coli [19]): 13.8%; inhibition of growth at 10 µg/mL (Escherichia coli [20]): 11.3%; MIC [21]: 50 µg/mL (≈ 156 µM); inhibition of growth at 30 µg/mL [22]: 11.4%; MIC (Pseudomonas fluorescens [23]): > 30 µg/mL; MIC [24]: 100 µg/mL (≈ 312 µM); inhibition of growth at 3 µg/mL (Bacillus subtilis [25]): -2.83%; MIC (Aspergillus flavus): 50 µg/mL (≈ 156 µM)
O=C(O)CCN1C(=O)/C(=C/c2cc3cc(F)ccc3nc2Cl)SC1=S	> 30	-7.25	9.73	22.4	-9.07	> 30	> 30	25 (≈ 63 µM)	18.2	7.54	-4.74	-23.8	> 30	> 30	> 30	23.5	> 30	> 30	> 30	-12.1	IC50 [17]: > 30 µg/mL; IC90 [17]: > 30 µg/mL; inhibition of growth at 3 µg/mL (Staphylococcus aureus [18]): 5.15%; MIC (Candida albicans): 50 µg/mL (≈ 126 µM); inhibition of growth at 3 µg/mL (Escherichia coli [19]): 15.7%; inhibition of growth at 10 µg/mL (Escherichia coli [20]): 21.4%; MIC [21]: 25 µg/mL (≈ 63 µM); inhibition of growth at 30 µg/mL [22]: 59.8%; MIC (Pseudomonas fluorescens [23]): > 30 µg/mL; MIC [24]: 50 µg/mL (≈ 126 µM); inhibition of growth at 3 µg/mL (Bacillus subtilis [25]): -5.16%; MIC (Aspergillus flavus): 25 µg/mL (≈ 63 µM)

— ChEMBL document CHEMBL3877264, “Quinolidene-rhodanine conjugates: Facile synthesis and biological evaluation” (Eur J Med Chem, 2017)
